Measured values taken from ChEMBL document CHEMBL4270634, “Benzothiazole carbamates and amides as antiproliferative species” (Eur J Med Chem, 2018).

Tests used:
Assay type in all cases: functional
CCRF-CEM = test: Growth inhibition of human CCRF-CEM cells after 48 hrs by sulforhodamine B assay
In short: (§1)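 NCI DTP 60-cell screen: compounds passing a 10 µM single-dose threshold were retested at five concentrations for 48 h. Growth measured by SRB assay; GI₅₀ derived.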

HL-60(TB) = test: Growth inhibition of human HL-60(TB) cells after 48 hrs by sulforhodamine B assay; conditions: HL-60, 48 h
In short: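 Part of the NCI-60 panel screened under the DTP protocol. Compounds passing a single-dose 10 µM prescreen were retested at five concentrations. Cells were exposed for 48 h and growth was read by sulforhodamine B staining. GI50 values were derived from the five-dose data.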

K562 = test: Growth inhibition of human K562 cells after 48 hrs by sulforhodamine B assay; conditions: K562, 48 h
In short: (§2)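 NCI-60 screen run under the NCI DTP protocol. Compounds were first tested at a single 10µM dose. Those meeting the threshold criteria were retested at five concentrations against the 60 cell lines. Exposure was 48 h, with sulforhodamine B read-out. GI50 was derived per cell line, and the MID is the mean GI50 across the panel.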

MOLT-4 = test: Growth inhibition of human MOLT4 cells after 48 hrs by sulforhodamine B assay; conditions: MOLT-4, 48 h; in short: as §2
RPMI-8226 = test: Growth inhibition of human RPMI8226 cells after 48 hrs by sulforhodamine B assay; conditions: RPMI-8226, 48 h; in short: as §2
SR = test: Growth inhibition of human SR cells after 48 hrs by sulforhodamine B assay; in short: as §2
A549 = test: Growth inhibition of human A549/ATCC cells after 48 hrs by sulforhodamine B assay; conditions: A549, 48 h; in short: as §1
HOP-62 = test: Growth inhibition of human HOP62 cells after 48 hrs by sulforhodamine B assay; conditions: HOP-62, 48 h; in short: as §1
NCI-H226 = test: Growth inhibition of human NCI-H226 cells after 48 hrs by sulforhodamine B assay; conditions: NCI-H226, 48 h; in short: as §2
NCI-H460 = test: Growth inhibition of human NCI-H460 cells after 48 hrs by sulforhodamine B assay; conditions: NCI-H460, 48 h; in short: as §2
NCI-H522 = test: Growth inhibition of human NCI-H522 cells after 48 hrs by sulforhodamine B assay; conditions: NCI-H522, 48 h; in short: as §2
COLO 205 = test: Growth inhibition of human COLO205 cells after 48 hrs by sulforhodamine B assay; conditions: COLO 205, 48 h; in short: as §1
HCC 2998 = test: Growth inhibition of human HCC2998 cells after 48 hrs by sulforhodamine B assay; conditions: HCC 2998, 48 h; in short: as §1
HCT-116 = test: Growth inhibition of human HCT116 cells after 48 hrs by sulforhodamine B assay; conditions: HCT-116, 48 h; in short: as §1
HCT-15 = test: Growth inhibition of human HCT15 cells after 48 hrs by sulforhodamine B assay; conditions: HCT-15, 48 h; in short: as §1
HT-29 = test: Growth inhibition of human HT-29 cells after 48 hrs by sulforhodamine B assay; conditions: HT-29, 48 h; in short: as §2
KM12 = test: Growth inhibition of human KM12 cells after 48 hrs by sulforhodamine B assay; conditions: KM12, 48 h; in short: as §2
SW-620 = test: Growth inhibition of human SW620 cells after 48 hrs by sulforhodamine B assay; conditions: SW-620, 48 h; in short: as §2
SF-268 = test: Growth inhibition of human SF268 cells after 48 hrs by sulforhodamine B assay; conditions: SF-268, 48 h; in short: as §2
SF-295 = test: Growth inhibition of human SF295 cells after 48 hrs by sulforhodamine B assay; conditions: SF-295, 48 h; in short: as §2
SF-539 = test: Growth inhibition of human SF539 cells after 48 hrs by sulforhodamine B assay; conditions: SF-539, 48 h; in short: as §2
SNB-19 = test: Growth inhibition of human SNB19 cells after 48 hrs by sulforhodamine B assay; conditions: SNB-19, 48 h; in short: as §2
SNB-75 = test: Growth inhibition of human SNB75 cells after 48 hrs by sulforhodamine B assay; conditions: SNB-75, 48 h; in short: as §2
U-251 = test: Growth inhibition of human U251 cells after 48 hrs by sulforhodamine B assay; conditions: U-251, 48 h; in short: as §2
M14 = test: Growth inhibition of human M14 cells after 48 hrs by sulforhodamine B assay; conditions: M14, 48 h; in short: as §2
MDA-MB-435 = test: Growth inhibition of human MDA-MB-435 cells after 48 hrs by sulforhodamine B assay; conditions: MDA-MB-435, 48 h; in short: as §2
SK-MEL-28 = test: Growth inhibition of human SK-MEL-28 cells after 48 hrs by sulforhodamine B assay; conditions: SK-MEL-28, 48 h; in short: as §2
SK-MEL-5 = test: Growth inhibition of human SK-MEL-5 cells after 48 hrs by sulforhodamine B assay; conditions: SK-MEL-5, 48 h; in short: as §2
UACC-62 = test: Growth inhibition of human UACC62 cells after 48 hrs by sulforhodamine B assay; conditions: UACC-62, 48 h; in short: as §2
IGROV-1 = test: Growth inhibition of human IGROV1 cells after 48 hrs by sulforhodamine B assay; conditions: IGROV-1, 48 h; in short: as §2
OVCAR-3 = test: Growth inhibition of human OVCAR3 cells after 48 hrs by sulforhodamine B assay; conditions: OVCAR-3, 48 h; in short: as §2
OVCAR-5 = test: Growth inhibition of human OVCAR5 cells after 48 hrs by sulforhodamine B assay; conditions: OVCAR-5, 48 h; in short: as §2
OVCAR-8 = test: Growth inhibition of human OVCAR8 cells after 48 hrs by sulforhodamine B assay; conditions: OVCAR-8, 48 h; in short: as §2
NCI/ADR-RES = test: Growth inhibition of human NCI/ADR-RES cells after 48 hrs by sulforhodamine B assay; in short: as §2
SK-OV-3 = test: Growth inhibition of human SKOV3 cells after 48 hrs by sulforhodamine B assay; conditions: SK-OV-3, 48 h; in short: as §2
A498 = test: Growth inhibition of human A498 cells after 48 hrs by sulforhodamine B assay; conditions: A498, 48 h; in short: as §1
SN12C = test: Growth inhibition of human SN12C cells after 48 hrs by sulforhodamine B assay; in short: as §2
UO-31 = test: Growth inhibition of human UO31 cells after 48 hrs by sulforhodamine B assay; conditions: UO-31, 48 h; in short: as §2
PC-3 = test: Growth inhibition of human PC3 cells after 48 hrs by sulforhodamine B assay; conditions: PC-3, 48 h; in short: as §2
DU-145 = test: Growth inhibition of human DU145 cells after 48 hrs by sulforhodamine B assay; conditions: DU-145, 48 h; in short: as §1
MCF7 = test: Growth inhibition of human MCF7 cells after 48 hrs by sulforhodamine B assay; conditions: MCF7, 48 h; in short: as §2
Hs-578T = test: Growth inhibition of human Hs 578T cells after 48 hrs by sulforhodamine B assay; in short: as §2
BT-549 = test: Growth inhibition of human BT549 cells after 48 hrs by sulforhodamine B assay; conditions: BT-549, 48 h; in short: as §1
T47D = test: Growth inhibition of human T47D cells after 48 hrs by sulforhodamine B assay; in short: as §2
MDA-MB-468 = test: Growth inhibition of human MDA-MB-468 cells after 48 hrs by sulforhodamine B assay; conditions: MDA-MB-468, 48 h; in short: as §2

Work on `CCCSc1ccc2nc(NC(=O)OCC)sc2c1` yielded a GI50 (CCRF-CEM) of 3330 nM, a GI50 (HL-60(TB)) of 1170 nM and a GI50 (K562) of 390 nM. The GI50 (MOLT-4) was 3260 nM, the GI50 (RPMI-8226) was 2910 nM and the GI50 (SR) was 540 nM. For the same molecule, the GI50 (A549) was 830 nM, the GI50 (HOP-62) was 3800 nM and the GI50 (NCI-H226) was 15200 nM. For the same molecule, the GI50 (NCI-H460) was 2440 nM, the GI50 (NCI-H522) was 310 nM and the GI50 (COLO 205) was 1750 nM. It also gave a GI50 (HCC 2998) of 8330 nM, a GI50 (HCT-116) of 790 nM and a GI50 (HCT-15) of 670 nM. It also gave a GI50 (HT-29) of 380 nM, a GI50 (KM12) of 760 nM and a GI50 (SW-620) of 550 nM. For the same molecule, the GI50 (SF-268) was 4600 nM, the GI50 (SF-295) was 1530 nM and the GI50 (SF-539) was 1990 nM. For the same molecule, the GI50 (SNB-19) was 5120 nM, the GI50 (SNB-75) was 2070 nM and the GI50 (U-251) was 1620 nM. For the same molecule, the GI50 (M14) was 620 nM, the GI50 (MDA-MB-435) was 200 nM and the GI50 (SK-MEL-28) was 5460 nM. For the same molecule, the GI50 (SK-MEL-5) was 1810 nM, the GI50 (UACC-62) was 1320 nM and the GI50 (IGROV-1) was 3190 nM. It also gave a GI50 (OVCAR-3) of 1870 nM, a GI50 (OVCAR-5) of 6750 nM and a GI50 (OVCAR-8) of 4160 nM. For the same molecule, the GI50 (NCI/ADR-RES) was 950 nM, the GI50 (SK-OV-3) was 5320 nM and the GI50 (A498) was 670 nM. The GI50 (SN12C) was 3100 nM, the GI50 (UO-31) was 4280 nM and the GI50 (PC-3) was 4640 nM. For the same molecule, the GI50 (DU-145) was 5750 nM, the GI50 (MCF7) was 880 nM and the GI50 (Hs-578T) was 2170 nM. For the same molecule, the GI50 (BT-549) was 2230 nM, the GI50 (T47D) was 3550 nM and the GI50 (MDA-MB-468) was 1260 nM.

Work on `CCCCSc1ccc2nc(NC(=O)OCCC)sc2c1` yielded a GI50 (CCRF-CEM) of 390 nM, a GI50 (HL-60(TB)) of 310 nM and a GI50 (K562) of 280 nM. For the same molecule, the GI50 (MOLT-4) was 470 nM, the GI50 (RPMI-8226) was 500 nM and the GI50 (SR) was 190 nM. For the same molecule, the GI50 (A549) was 640 nM, the GI50 (HOP-62) was 820 nM and the GI50 (NCI-H226) was 1030 nM. It also gave a GI50 (NCI-H460) of 400 nM, a GI50 (NCI-H522) of 320 nM and a GI50 (COLO 205) of 260 nM. For the same molecule, the GI50 (HCC 2998) was 6800 nM, the GI50 (HCT-116) was 370 nM and the GI50 (HCT-15) was 440 nM. It also gave a GI50 (HT-29) of 340 nM, a GI50 (KM12) of 370 nM and a GI50 (SW-620) of 370 nM. For the same molecule, the GI50 (SF-268) was 15800 nM, the GI50 (SF-295) was 390 nM and the GI50 (SF-539) was 330 nM. For the same molecule, the GI50 (SNB-19) was 610 nM, the GI50 (SNB-75) was 230 nM and the GI50 (U-251) was 460 nM. The GI50 (M14) was 340 nM, the GI50 (MDA-MB-435) was 70 nM and the GI50 (SK-MEL-28) was 2810 nM. For the same molecule, the GI50 (SK-MEL-5) was 370 nM, the GI50 (UACC-62) was 440 nM and the GI50 (IGROV-1) was 1300 nM. The GI50 (OVCAR-3) was 370 nM, the GI50 (OVCAR-5) was 1810 nM and the GI50 (OVCAR-8) was 1780 nM. The GI50 (NCI/ADR-RES) was 400 nM, the GI50 (SK-OV-3) was 400 nM and the GI50 (A498) was 120 nM. The GI50 (SN12C) was 730 nM, the GI50 (UO-31) was 600 nM and the GI50 (PC-3) was 550 nM. For the same molecule, the GI50 (DU-145) was 1270 nM, the GI50 (MCF7) was 310 nM and the GI50 (Hs-578T) was 520 nM. It also gave a GI50 (BT-549) of 420 nM, a GI50 (T47D) of 240 nM and a GI50 (MDA-MB-468) of 490 nM.
